Measurements published in ChEMBL document CHEMBL1811814, “Synthesis and evaluation of indole, pyrazole, chromone and pyrimidine based conjugates for tumor growth inhibitory activities--development of highly efficacious cytotoxic agents” (Eur J Med Chem, 2010).

Assays:
Assay type in all cases: functional
Parameters in all cases: scale not given: the % may be the effect or the level left
SK-MEL-2 = assay: Growth inhibition of human SK-MEL-2 cells assessed tumor cell growth at 10^-5 M
In short: (§1)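 NCI 60-human-tumor-cell-line panel screen. Each compound was tested at a single concentration of 10^-5 M, and percent growth of tumor cells was recorded for each cell line. Growth inhibition was expressed from these percent-growth values.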

SNB-75 = assay: Growth inhibition of human SNB75 cells assessed tumor cell growth at 10^-5 M
In short: (§2)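 Single-dose screen at 10^-5 M across the 60 human tumor cell line panel, run to NCI standards. The value is the percent growth of each cell line in the presence of compound. Compounds active at this dose moved on to five-concentration testing (10^-4 to 10^-8 M).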

MDA-MB-468 = assay: Growth inhibition of human MDA-MB-468 cells assessed tumor cell growth at 10^-5 M; in short: as §1
A498 = assay: Growth inhibition of human A498 cells assessed tumor cell growth at 10^-5 M; in short: as §1
SK-MEL-28 = assay: Growth inhibition of human SK-MEL-28 cells assessed tumor cell growth at 10^-5 M; in short: as §1
CAKI-1 = assay: Growth inhibition of human Caki1 cells assessed tumor cell growth at 10^-5 M; in short: as §1
DU-145 = assay: Growth inhibition of human DU145 cells assessed tumor cell growth at 10^-5 M; in short: as §1
KM12 = assay: Growth inhibition of human KM12 cells assessed tumor cell growth at 10^-5 M; in short: as §1
Malme-3M = assay: Growth inhibition of human MALME-3M cells assessed tumor cell growth at 10^-5 M; in short: as §1
NCI-H23 = assay: Growth inhibition of human NCI-H23 cells assessed tumor cell growth at 10^-5 M; in short: as §1
MDA-MB-435 = assay: Growth inhibition of human MDA-MB-435 cells assessed tumor cell growth at 10^-5 M; in short: as §1
U-251 = assay: Growth inhibition of human U251 cells assessed tumor cell growth at 10^-5 M; in short: as §2
IGROV-1 = assay: Growth inhibition of human IGROV1 cells assessed tumor cell growth at 10^-5 M; in short: as §1
MDA-MB-231 = assay: Growth inhibition of human MDA-MB-231 cells assessed tumor cell growth at 10^-5 M; in short: as §1
HT-29 = assay: Growth inhibition of human HT-29 cells assessed tumor cell growth at 10^-5 M; in short: as §1
PC-3 = assay: Growth inhibition of human PC3 cells assessed tumor cell growth at 10^-5 M; in short: as §1
NCI-H226 = assay: Growth inhibition of human NCI-H226 cells assessed tumor cell growth at 10^-5 M; in short: as §1
SN12C = assay: Growth inhibition of human SN12C cells assessed tumor cell growth at 10^-5 M; in short: as §1
M14 = assay: Growth inhibition of human M14 cells assessed tumor cell growth at 10^-5 M; in short: as §1
CCRF-CEM = assay: Growth inhibition of human CCRF-CEM cells assessed tumor cell growth at 10^-5 M; in short: as §1
UACC-62 = assay: Growth inhibition of human UACC62 cells assessed tumor cell growth at 10^-5 M; in short: as §2
HOP-62 = assay: Growth inhibition of human HOP62 cells assessed tumor cell growth at 10^-5 M; in short: as §1
[1] = Growth inhibition of human […] cells assessed tumor cell growth at 10^-5 M; in short: as §1
OVCAR-4 = assay: Growth inhibition of human OVCAR4 cells assessed tumor cell growth at 10^-5 M; in short: as §1
BT-549 = assay: Growth inhibition of human BT549 cells assessed tumor cell growth at 10^-5 M; in short: as §1
HL-60(TB) = assay: Growth inhibition of human HL-60(TB) cells assessed tumor cell growth at 10^-5 M
In short: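 HL-60(TB), part of the 60-line panel, tested at a single concentration of 10^-5 M. The read-out is percent tumor cell growth relative to untreated growth.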

K562 = assay: Growth inhibition of human K562 cells assessed tumor cell growth at 10^-5 M; in short: as §1
SF-268 = assay: Growth inhibition of human SF268 cells assessed tumor cell growth at 10^-5 M; in short: as §1
EKVX = assay: Growth inhibition of human EKVX cells assessed tumor cell growth at 10^-5 M; in short: as §1
ACHN = assay: Growth inhibition of human ACHN cells assessed tumor cell growth at 10^-5 M; in short: as §1
RXF 393 = assay: Growth inhibition of human RXF393 cells assessed tumor cell growth at 10^-5 M; in short: as §1
HCT-15 = assay: Growth inhibition of human HCT15 cells assessed tumor cell growth at 10^-5 M; in short: as §1
OVCAR-3 = assay: Growth inhibition of human OVCAR3 cells assessed tumor cell growth at 10^-5 M; in short: as §1
HCC 2998 = assay: Growth inhibition of human HCC2998 cells assessed tumor cell growth at 10^-5 M; in short: as §1
NCI-H322M = assay: Growth inhibition of human NCI-H322M cells assessed tumor cell growth at 10^-5 M; in short: as §1
MOLT-4 = assay: Growth inhibition of human MOLT4 cells assessed tumor cell growth at 10^-5 M; in short: as §1
UO-31 = assay: Growth inhibition of human UO31 cells assessed tumor cell growth at 10^-5 M; in short: as §2
OVCAR-8 = assay: Growth inhibition of human OVCAR8 cells assessed tumor cell growth at 10^-5 M; in short: as §1
SR = assay: Growth inhibition of human SR cells assessed tumor cell growth at 10^-5 M; in short: as §2
UACC-257 = assay: Growth inhibition of human UACC257 cells assessed tumor cell growth at 10^-5 M; in short: as §2
HOP-92 = assay: Growth inhibition of human HOP92 cells assessed tumor cell growth at 10^-5 M; in short: as §1
SW-620 = assay: Growth inhibition of human SW620 cells assessed tumor cell growth at 10^-5 M; in short: as §2
OVCAR-5 = assay: Growth inhibition of human OVCAR5 cells assessed tumor cell growth at 10^-5 M; in short: as §1
LOX IMVI = assay: Growth inhibition of human LOXIMVI cells assessed tumor cell growth at 10^-5 M; in short: as §1
786-0 = assay: Growth inhibition of human 786-0 cells assessed tumor cell growth at 10^-5 M; in short: as §1
HCT-116 = assay: Growth inhibition of human HCT116 cells assessed tumor cell growth at 10^-5 M; in short: as §1
[2] = Growth inhibition of human Hs 578T cells assessed tumor cell growth at 10^-5 M; in short: as §1
NCI/ADR-RES = assay: Growth inhibition of human NCI/ADR-RES cells assessed tumor cell growth at 10^-5 M; in short: as §1
A549 = assay: Growth inhibition of human A549 cells assessed tumor cell growth at 10^-5 M; in short: as §1

Compound: CN1C(=O)C(=Cc2coc3ccccc3c2=O)C(=O)N(C)C1=O
- Activity (SK-MEL-2): 95.42%
- Activity (SNB-75): 85.44%
- Activity (MDA-MB-468): 104.25%
- Activity (A498): 120.85%
- Activity (SK-MEL-28): 108.31%
- Activity (CAKI-1): 105.77%
- Activity (DU-145): 106.58%
- Activity (KM12): 109.04%
- Activity (Malme-3M): 137.21%
- Activity (NCI-H23): 84.27%
- Activity (MDA-MB-435): 104.58%
- Activity (U-251): 93.36%
- Activity (IGROV-1): 95.15%
- Activity (MDA-MB-231): 96.45%
- Activity (HT-29): 112.32%
- Activity (PC-3): 94.7%
- Activity (NCI-H226): 87.83%
- Activity (SN12C): 88.79%
- Activity (M14): 90.53%
- Activity (CCRF-CEM): 97.29%
- Activity (UACC-62): 87.77%
- Activity (HOP-62): 84.39%
- Activity [1]: 62.63%
- Activity (OVCAR-4): 97.92%
- Activity (BT-549): 87.93%
- Activity (HL-60(TB)): 92.68%
- Activity (K562): 105.28%
- Activity (SF-268): 98.13%
- Activity (EKVX): 98.76%
- Activity (ACHN): 93.31%
- Activity (RXF 393): 91.99%
- Activity (HCT-15): 82.74%
- Activity (OVCAR-3): 103.79%
- Activity (HCC 2998): 99.12%
- Activity (NCI-H322M): 115.86%
- Activity (MOLT-4): 81.25%
- Activity (UO-31): 67.73%
- Activity (OVCAR-8): 86.75%
- Activity (SR): 72.89%
- Activity (UACC-257): 94.47%
- Activity (HOP-92): 87.53%
- Activity (SW-620): 102.73%
- Activity (OVCAR-5): 92.09%
- Activity (LOX IMVI): 89.46%
- Activity (786-0): 95.26%
- Activity (HCT-116): 85.46%
- Activity [2]: 96.44%
- Activity (NCI/ADR-RES): 85.24%
- Activity (A549): 104.96%
